Data taken from ChEMBL document CHEMBL1145831 (J Med Chem, 2003).

Tested on: CCRF-CEM
Assay: In vitro growth inhibitory activity in the human CCRF-CEM leukemia cell line.
Format: functional, cell-based
Summary of the method: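 CCRF-CEM human leukemia cells in log phase, 4.8 × 10⁴ cells per 2 mL well. Medium was RPMI-1640 with 10% dialyzed FBS and 25 mM HEPES. Compounds were serially diluted 1:3 in DMSO and added to duplicate wells, with DMSO-only controls, at 0.5% final DMSO. Cells were exposed 72 h at 37 °C in humidified 5% CO₂, then counted. IC50 in nM.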

SMILES	IC50
COc1ccc(/C=C/[C@@H](C)[C@@H]2C/C=C/C(=O)N[C@H](Cc3ccc(OC)c(Cl)c3)C(=O)NCC(C)(C)C(=O)O[C@@H](CC(C)C)C(=O)O2)cc1	12 nM
COc1ccc(C[C@H]2NC(=O)/C=C/C[C@@H]([C@H](C)[C@@H](O)[C@@H](Cl)c3ccc(OC(=O)C(C)(C)CN)cc3)OC(=O)[C@H](CC(C)C)OC(=O)C(C)(C)CNC2=O)cc1Cl	0.79 nM
COc1ccc(C[C@H]2NC(=O)/C=C/C[C@@H]([C@H](C)[C@@H]3O[C@H]3c3ccc(CO)cc3)OC(=O)[C@H](CC(C)C)OC(=O)C(C)(C)CNC2=O)cc1Cl	0.29 nM
CNCC(=O)NCc1ccc([C@H](Cl)[C@H](O)[C@@H](C)[C@@H]2C/C=C/C(=O)N[C@H](Cc3ccc(OC)c(Cl)c3)C(=O)NCC(C)(C)C(=O)O[C@@H](CC(C)C)C(=O)O2)cc1	0.04 nM
COc1ccc(C[C@H]2NC(=O)/C=C/C[C@@H]([C@H](C)[C@H]3O[C@@H]3c3ccc(CC(=O)O)cc3)OC(=O)[C@H](CC(C)C)OC(=O)C(C)(C)CNC2=O)cc1Cl	0.79 nM
COc1ccc(C[C@H]2NC(=O)/C=C/C[C@@H]([C@H](C)[C@H]3O[C@@H]3c3ccc(COC(=O)CNC(=O)OC(C)(C)C)cc3)OC(=O)[C@H](CC(C)C)OC(=O)C(C)(C)CNC2=O)cc1Cl	0.0055 nM
CCN(CC)Cc1ccc([C@H]2O[C@@H]2[C@@H](C)[C@@H]2C/C=C/C(=O)N[C@H](Cc3ccc(OC)c(Cl)c3)C(=O)NCC(C)(C)C(=O)O[C@@H](CC(C)C)C(=O)O2)cc1	0.003 nM
COc1ccc(C[C@H]2NC(=O)/C=C/C[C@@H]([C@H](C)[C@H]3O[C@@H]3c3cc(C)ccc3C)OC(=O)[C@H](CC(C)C)OC(=O)C(C)(C)CNC2=O)cc1Cl	2 nM
COc1ccc(C[C@H]2NC(=O)/C=C/C[C@@H]([C@H](C)/C=C/c3cccc(C)c3)OC(=O)[C@H](CC(C)C)OC(=O)C(C)(C)CNC2=O)cc1Cl	25 nM
COc1ccc(C[C@H]2NC(=O)/C=C/C[C@@H]([C@H](C)/C=C/c3ccc(C)c(C)c3)OC(=O)[C@H](CC(C)C)OC(=O)C(C)(C)CNC2=O)cc1Cl	70 nM
COc1ccc(C[C@H]2NC(=O)/C=C/C[C@@H]([C@H](C)/C=C/c3cc(C)ccc3C)OC(=O)[C@H](CC(C)C)OC(=O)C(C)(C)CNC2=O)cc1Cl	440 nM
COc1ccc(C[C@H]2NC(=O)/C=C/C[C@@H]([C@H](C)[C@@H]3O[C@H]3c3cc(C)ccc3C)OC(=O)[C@H](CC(C)C)OC(=O)C(C)(C)CNC2=O)cc1Cl	100 nM
COc1ccc(C[C@H]2NC(=O)/C=C/C[C@@H]([C@H](C)/C=C/c3ccc(O)cc3)OC(=O)[C@H](CC(C)C)OC(=O)C(C)(C)CNC2=O)cc1Cl	4 nM
COc1ccc(C[C@H]2NC(=O)/C=C/C[C@@H]([C@H](C)[C@@H](O)[C@@H](Cl)c3ccc(COC(=O)C(C)(C)CN)cc3)OC(=O)[C@H](CC(C)C)OC(=O)C(C)(C)CNC2=O)cc1Cl	0.004 nM
COc1ccc(C[C@H]2NC(=O)/C=C/C[C@@H]([C@H](C)[C@H]3O[C@@H]3c3cccc(C)c3)OC(=O)[C@H](CC(C)C)OC(=O)C(C)(C)CNC2=O)cc1Cl	0.15 nM
COc1ccc(C[C@H]2NC(=O)/C=C/C[C@@H]([C@H](C)[C@H]3O[C@@H]3c3ccc(CN4CCN(C(=O)OC(C)(C)C)CC4)cc3)OC(=O)[C@H](CC(C)C)OC(=O)C(C)(C)CNC2=O)cc1Cl	0.001 nM
COc1ccc(C[C@H]2NC(=O)/C=C/C[C@@H]([C@H](C)[C@@H](O)[C@@H](Cl)c3ccc(CNCCN)cc3)OC(=O)[C@H](CC(C)C)OC(=O)C(C)(C)CNC2=O)cc1Cl	0.092 nM
COC(=O)c1ccc([C@H](Cl)[C@H](O)[C@@H](C)[C@@H]2C/C=C/C(=O)N[C@H](Cc3ccc(OC)c(Cl)c3)C(=O)NCC(C)(C)C(=O)O[C@@H](CC(C)C)C(=O)O2)cc1	0.037 nM
COc1ccc(C[C@H]2NC(=O)/C=C/C[C@@H]([C@H](C)/C=C/c3ccc(CO)cc3)OC(=O)[C@H](CC(C)C)OC(=O)C(C)(C)CNC2=O)cc1Cl	0.79 nM
